The values below come from ChEMBL document CHEMBL1123240 (J Med Chem, 1986).

Usually IC50 stands for the concentration needed to halve the response being measured.

For test [1], the species on record is Rattus norvegicus. Description: Compound was evaluated for its ability to displace [3H]APB from rat brain synaptic plasma membrane preparations.
The species entered for test [2] is Rattus norvegicus. The test can be described thus: Compound was tested for inhibition of Lateral perforant path(LPP) neurotransmission in hippocampus. The test is classed as functional. Put shortly:
(§1)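 Transverse hippocampal slices, 450 μm, from 30–90-day-old male Holtzman rats. Held at 30 °C, submerged in stirred medium (10 mM glucose, 124 mM NaCl, 3.3 mM KCl, 2.4 mM MgSO4, 2.5 mM CaCl2, 1.2 mM KH2PO4, 26 mM NaHCO3; 95:5 O2/CO2, pH 7.4). Evoked synaptic field potentials recorded extracellularly; CA1 electrodes in stratum radiatum. Drug started at threshold and doubled every 4 min. IC50 from fraction of uninhibited response versus log concentration.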

The species entered for test [3] is Rattus norvegicus. The test can be described thus: Hill coefficient value of compound was evaluated for [3H]-APB binding to rat brain synaptic plasma. Put shortly: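 Rat forebrain synaptic plasma membranes (Holtzman rats, 30–90 days; sucrose gradient, 1.0–1.3 M interface; 3–5 mg protein/mL stock). Membranes ≤200 μg/mL preincubated 5 min at 33 °C, then 1 h at 33 °C. Final: 50 mM HEPES pH 7.4, 10 mM CaCl2, 100 nM DL-[3H]APB, displacer up to 1 mM. Separation by centrifugation, scintillation counting. Nonspecific binding with 1 mM unlabeled ligand. Triplicates on ≥3 membrane preparations.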

The species entered for test [4] is Rattus norvegicus. The test can be described thus: Compound was tested for inhibition of Medial perforant path(MPP) neurotransmission in hippocampus. The test is classed as functional.
The species entered for test [5] is Rattus norvegicus. Description: Compound was tested for inhibition of hippocampal excitatory neurotransmission in schaffer collateral -CA1 pyramidal cells. The test is classed as functional. Put shortly: as §1
Test [6] can be described thus: Ratio of IC50 of Medial perforant path(MPP) to IC50 of Lateral perforant path(LPP). It is filed as functional. The procedure, abridged: (§2)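 Ratio of IC50 values. For line 8, LPP IC50 from slice recording over [3H]APB binding IC50. Each IC50 is a weighted mean of IC50s calculated for each experimental point, or for steep agonist-like curves is read directly from the log concentration–response curve.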

Test [7] in a line: Ratio of IC50 of Lateral perforant path(LPP) to IC50 of [3H]- binding. It is filed as tissue-based. Put shortly: as §2
Test [8] is filed under the species Rattus norvegicus. Description: Compound was tested for inhibition of hippocampal excitatory neurotransmission in schaffer collateral -CA1 pyramidal cells. It is filed as functional. The procedure, abridged:
as §1

The species entered for test [9] is Rattus norvegicus. The test can be described thus: Compound was tested for inhibition of Medial perforant path(MPP) neurotransmission in hippocampus. The test is classed as functional.

Some results are limits rather than exact numbers.

`N[C@@]1(C(=O)O)CC[C@H](P(=O)(O)O)C1`: the IC50 in the test filed under Rattus norvegicus [1] was 0.0047 mM; in the test filed under Rattus norvegicus [2] it was 0.96 mM; in the test filed under Rattus norvegicus [4], 2.4 mM; in the test filed under Rattus norvegicus [5] it was 3.8 mM. In addition, in the test filed under Rattus norvegicus [3], the nH is recorded as 1. In test [6], the Ratio was 2.5.
As for `N[C@@]1(C(=O)O)CC[C@@H](P(=O)(O)O)C1`, the IC50 in the test listed under Rattus norvegicus [1] was 0.08 mM; in the test filed under Rattus norvegicus [2], 0.13 mM; in the test filed under Rattus norvegicus [4], 1.85 mM; in the test listed under Rattus norvegicus [5], above 10 mM. The nH in the test filed under Rattus norvegicus [3] stood at 1.
As to `N[C@@]1(C(=O)O)CCC[C@@H](P(=O)(O)O)C1`, the IC50 in the test listed under Rattus norvegicus [1] was determined as 0.75 mM; in the test filed under Rattus norvegicus [2], 5.8 mM; in the test filed under Rattus norvegicus [4] it was 10 mM; in the test listed under Rattus norvegicus [5], 9.6 mM. The figures for the Ratio in test [7] and in test [6] were 7.7 and 1.7, respectively.
Turning to `N[C@@]1(C(=O)O)CCC[C@H](P(=O)(O)O)C1`, the IC50 came out at 0.84 mM in the test listed under Rattus norvegicus [1], 3.1 mM in the test filed under Rattus norvegicus [2], 7.3 mM in the test listed under Rattus norvegicus [4] and 8.1 mM in the test listed under Rattus norvegicus [5]. Further, the figures for the Ratio in [7] and in test [6] were 3.7 and 2.4, respectively.
For `N[C@@H](CCP(=O)(O)O)C(=O)O`, the IC50 in the test listed under Rattus norvegicus [1] was determined as 0.0015 mM; in the test filed under Rattus norvegicus [8], 2.5 mM; in the test listed under Rattus norvegicus [2] it was 0.0025 mM; in the test listed under Rattus norvegicus [9] it was 0.045 mM. Also, the nH in the test listed under Rattus norvegicus [3] turned out to be 0.8. For the same molecule, the Ratio in test [6] is given as 18.
